rRNA inh HTS = inhibits bacterial ribosomal RNA function over humanized ribosomes. AID 720706. GFP signal change (wild-type ribosome), % (no concentration beside the values). 350,000 tested, 1.6% active. E. coli WT GFP vs humanized-ribosome RFP mutants, fluorescence, 24 h; hits give low values; DMSO median 0, no signal -100;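 active means significant combined selectivity score with lowered wild-type GFP, culture density cut under 30%, mutant RFP and density less affected; inactive means any of these conditions unmet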
Mot1-301 SUMO = blocks SUMOylation pathway, rescuing yeast Mot1-301 growth; S. cerevisiae Mot1-301 growth rescue, ATP luminescence, 38.5C; percent above DMSO median, 100 means doubled; growth rescue, % at 18.8 µM; 320,000 tested, 1% active;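 active means every valid replicate shows activation above 250% relative to neutral control wells; inactive means the rest, any valid replicate at or below 250%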;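 further: OY570 slx delta 5 strain wells were the positive control but not used for scaling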
Yeast superoxide = yeast age-related superoxide inhibition as caloric restriction mimetic; S. cerevisiae aged cells, superoxide DHE fluorescence; hits give low values; 330,000 tested, 0.18% active; superoxide response (% of plate mean), % at 10 µM; AID 2690;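 active means superoxide response under a set limit, about three screen SD below normal, cut at about 65% in these data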;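 further: yeast aged for seven days with compound at 30 °C before DHE staining; 100% = average MFI of all compound-treated wells on the plate with controls excluded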
PglD inh = inhibitors of Campylobacter jejuni PglD acetyltransferase. AID 602405. purified PglD enzyme, DTNB colorimetric CoA detection. 360,000 tested, 0.098% active. inhibition, % at 12.5 µM; in the data active means inhibition above about 16%, passing the limit was not always enough
Cneo AK release = causes C. neoformans cell lysis; adenylate kinase release luminescence, 4 h; normalised: neutral wells 0, clomiphene wells 100; lysis activity, % at 15 µM; 360,000 tested, 0.2% active;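 active means mean lysis activity across replicates of at least 80%, whatever share of replicates individually reach that level; inactive means mean lysis activity below 80%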
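Material – log-phase Cryptococcus neoformans yeast cells · Input – 5 × 10^6 yeast cells/mL · Medium – fresh YPD growth medium · Doses – single compound concentration per well · Timing – static 4 h at 37 °C with compound, 1 h detection · Detection – adenylate kinase release luminescence · Read-out – signal increase indicating cell lysis · Control set – Clomiphene as positive lysis control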
Yeast Mot1 SUMO = SUMO pathway inhibitors in yeast Mot1-301 growth; 2,300 tested, under 10 active; S. cerevisiae Mot1-301 galactose growth, ATP luminescence, 24 h; -100 = growth of slx-deleted rescue strain; shares compounds with Mot1-301 SUMO; growth activity, percent, % at 42 µM; AID 493004;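 active means Signal drops as the depositor expects, and the fitted half-maximal dose is no more than ten times the top valid tested dose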;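 further: more negative values mean stronger growth rescue toward the control strain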
* hit, by the source's call; / = not tested or not shown; + = active, no number. Sampled rows, rich in hits. Any-hit rate of the full collection: about 2.2%.

SMILES	rRNA inh HTS	Mot1-301 SUMO	Yeast superoxide	PglD inh	Cneo AK release	Yeast Mot1 SUMO
COc1cc(/C=C(\NC(=O)c2ccccc2)C(=O)Nc2nccs2)ccc1OC(C)=O	6	395*	100	-7	-6	0
C/C=C/c1ccc2c(c1)O[C@H](CN(C)Cc1ccccn1)[C@H](C)CN([C@@H](C)CO)S2(=O)=O	5	/	/	0	2	/
C/C(N)=C(/C#N)C(=O)CSc1nnc(-c2ccccc2)n1C	9	539*	96	1	-1	0
C[C@H]1CCCCO[C@H](CN(C)CC2CC2)[C@@H](C)CN([C@@H](C)CO)C(=O)c2cc(NS(=O)(=O)c3ccccc3)ccc2O1	5	/	/	/	/	/
C[C@H]1CN([C@@H](C)CO)C(=O)Cc2cc(NC(=O)Nc3ccc(F)cc3)ccc2O[C@@H]1CN(C)S(=O)(=O)c1ccccc1	-5	/	/	10	-2	/
OCCN1CN=C(Nc2nc3ccccc3o2)NC1	/	+	88	3	-2	0
CCCSc1nnc(NC(=O)CSc2sc3c(O)cc(=O)[nH]c3c2C#N)s1	0	754*	95	2	-1	0
O=C(c1cc2ccccc2o1)N1CCCC1	9	+	95	/	/	0
COC(=O)C1(Cc2cc(-c3ccccc3)no2)CCN(C(=O)OC(C)(C)C)CC1	-20	+	96	2	-1	0
CCCCn1c(=N)n(CC(=O)c2ccco2)c2ccccc21	-1	-3	109	1	3	/
O=C(Cc1cccs1)N/N=C/c1ccccc1	/	3	114	5	23	/
CCCN(C)C[C@@H]1Oc2ncc(-c3cccc(C(=O)N(C)C)c3)cc2C(=O)N([C@@H](C)CO)C[C@H]1C	1	/	/	-1	0	/
COc1ccc(NC(=O)Nc2ccc3c(c2)[C@@H]2C[C@@H](CC(=O)NC4CCCC4)O[C@@H](CO)[C@@H]2O3)cc1	-1	/	/	-3	1	/
CSCCC(NC(=O)c1ccco1)C(=O)N1CCN(Cc2ccccc2)CC1 (stereo not given)	5	426*	115	1	1	0
CCOc1ccc(C(=O)Nc2ccc(N3CCN(C)CC3)cc2)cc1[N+](=O)[O-]	6	690*	98	/	/	1
C[C@@H]1CC=CCCNC(=O)[C@@H](C)N(C)C(=O)c2ccccc2O1 (mixture of isomers)	4	/	/	/	/	/
CC(C)C(=O)Nc1ccc(-c2nc3ncccc3o2)cc1	6	-8	92	3	3	/
CCOC(=O)Cc1csc(NC(=O)c2ccc(C)cc2)n1	-13	27	92	/	/	/
CNc1snc(C)c1C(=O)OCC(=O)c1ccc(Cl)cc1	3	11	103	4	1	/
COCCNC(=O)C(c1cccs1)N(CCc1ccccc1)C(=O)Cn1nnc2ccccc21 (stereo not given)	/	-5	99	-6	2	/
COc1ccc(-c2cc(CC3(C(=O)O)CCN(C(=O)OC(C)(C)C)CC3)on2)c(OC)c1	-4	381*	101	2	0	1
Cc1nn(C(C)(C)C)c(OC(=O)c2ccc3c(c2)OCO3)c1Sc1ccccc1	/	109	98	-1	0	/
CN(c1ccccc1)c1ccc(/C=C(/CCC(=O)O)c2nc3ccccc3s2)cc1[N+](=O)[O-]	-33	/	/	/	/	/
NS(=O)(=O)c1cccc(NC(=O)c2cccnc2Oc2ccccc2)c1	3	936*	100	/	/	0
C[C@H](CO)N1C[C@H](C)[C@@H](CN(C)S(C)(=O)=O)Oc2c(NC(=O)CCCN(C)C)cccc2C1=O	-1	/	/	/	/	/
O=C(C1CCCN(S(=O)(=O)c2cnc[nH]2)C1)N1CCN(c2ccc(Cl)cc2)CC1 (stereo not given)	-12	532*	103	-4	-2	-1
CC1CCN(CCCCOc2ccc(F)cc2)CC1	/	548*	88	-6	0	0
C[C@@H]1CN([C@H](C)CO)S(=O)(=O)c2ccc(C#Cc3cccnc3)cc2O[C@H]1CN(C)C(=O)CN(C)C	3	/	/	12	2	/
